# Data taken from ChEMBL document CHEMBL1177869, “Synthesis and dual PPARalpha/delta agonist effects of 1,4-disubstituted 1,2,3-triazole analogues of GW 501516” (Eur J Med Chem, 2010).
# Active and inactive are the calls of the source. The calls are words filed in the database; no cut-off is given here.
# Experiments:
# [1] = Induction of [14C]-oleic acid oxidation in human differentiated skeletal muscle cells assessed as accumulation of oxidized [14C]-oleic acid after 4 hrs by liquid scintillation counting; format: functional
# Outline: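 Human skeletal muscle myoblasts grown to 70-80% confluence, then differentiated 7 days (DMEM 5.5 mM glucose, 2% FCS, 25 pM insulin). Compound at five concentrations from day 3 (96 h). [1-14C]oleic acid (1 μCi/mL, 100 μM) in DPBS with 10 mM HEPES and 1 mM L-carnitine, 4 h at 37 °C. Filter-trapped CO2 counted by scintillation, normalized to protein. EC50 by non-linear regression. GW 501516 positive control.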
# [2] = target: T1, Peroxisome proliferator-activated receptor gamma (Homo sapiens) (UniProt P37231); test: Agonist activity at human PPARgamma ligand binding domain expressed in COS-1 cells co-transfected with Gal4 at 10 uM by luciferase reporter gene assay; format: cell-based
# T1 sequence (whole entry): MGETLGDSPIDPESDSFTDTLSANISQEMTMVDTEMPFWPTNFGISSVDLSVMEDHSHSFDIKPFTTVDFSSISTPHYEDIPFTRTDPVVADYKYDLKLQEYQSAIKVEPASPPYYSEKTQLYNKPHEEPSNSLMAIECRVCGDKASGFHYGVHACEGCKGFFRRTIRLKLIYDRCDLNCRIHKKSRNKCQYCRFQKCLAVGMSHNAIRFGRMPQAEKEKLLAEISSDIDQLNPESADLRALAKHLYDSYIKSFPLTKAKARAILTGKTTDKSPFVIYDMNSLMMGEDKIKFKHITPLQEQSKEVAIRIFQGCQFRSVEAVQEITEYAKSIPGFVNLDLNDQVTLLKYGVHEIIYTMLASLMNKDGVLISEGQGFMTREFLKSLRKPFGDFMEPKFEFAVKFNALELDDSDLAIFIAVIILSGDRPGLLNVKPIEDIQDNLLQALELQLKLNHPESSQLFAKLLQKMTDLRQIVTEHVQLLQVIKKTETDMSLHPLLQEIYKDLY
# Outline: (§1)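 COS-1 cells in DMEM with 10% inactivated FBS, 37 °C, 5% CO2, plated 1 day before lipofectamine transfection. Per well: 320 ng (UAS)5-tk-LUC reporter, 640 ng empty pGL3 basic, 30 ng pSG5-GAL4-hPPAR (α, δ or γ). Compound 10 μM (DMSO negative control) added 5 h post-transfection. Cells kept 24 h, then lysed for luciferase read-out. Positive controls: EHA for PPARα, GW 501516 for PPARδ.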
# [3] = target: T2, Peroxisome proliferator-activated receptor delta (Homo sapiens) (UniProt Q03181); test: Agonist activity at human PPARdelta ligand binding domain expressed in COS-1 cells co-transfected with Gal4 at 10 uM by luciferase reporter gene assay; format: cell-based
# T2 sequence (whole entry): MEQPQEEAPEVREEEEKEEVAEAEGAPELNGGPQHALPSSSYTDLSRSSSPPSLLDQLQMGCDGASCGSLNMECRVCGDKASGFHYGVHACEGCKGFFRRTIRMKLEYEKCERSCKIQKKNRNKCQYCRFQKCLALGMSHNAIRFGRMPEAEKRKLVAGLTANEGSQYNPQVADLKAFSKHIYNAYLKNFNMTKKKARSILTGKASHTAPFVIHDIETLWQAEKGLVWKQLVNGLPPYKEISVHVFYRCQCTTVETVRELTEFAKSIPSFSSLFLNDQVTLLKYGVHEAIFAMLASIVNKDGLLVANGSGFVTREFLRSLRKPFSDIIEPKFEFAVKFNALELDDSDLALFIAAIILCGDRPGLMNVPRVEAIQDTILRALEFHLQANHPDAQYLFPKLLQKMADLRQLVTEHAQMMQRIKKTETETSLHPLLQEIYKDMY
# Outline: as §1, with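 “read-out.” for “read-out. Positive controls: EHA for PPARα, GW 501516 for PPARδ.”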
# [4] = target: T3, Peroxisome proliferator-activated receptor alpha (Homo sapiens) (UniProt Q07869); test: Agonist activity at human PPARalpha ligand binding domain expressed in COS-1 cells co-transfected with Gal4 at 10 uM by luciferase reporter gene assay; format: cell-based; outline: as §1
# T3 sequence (whole entry): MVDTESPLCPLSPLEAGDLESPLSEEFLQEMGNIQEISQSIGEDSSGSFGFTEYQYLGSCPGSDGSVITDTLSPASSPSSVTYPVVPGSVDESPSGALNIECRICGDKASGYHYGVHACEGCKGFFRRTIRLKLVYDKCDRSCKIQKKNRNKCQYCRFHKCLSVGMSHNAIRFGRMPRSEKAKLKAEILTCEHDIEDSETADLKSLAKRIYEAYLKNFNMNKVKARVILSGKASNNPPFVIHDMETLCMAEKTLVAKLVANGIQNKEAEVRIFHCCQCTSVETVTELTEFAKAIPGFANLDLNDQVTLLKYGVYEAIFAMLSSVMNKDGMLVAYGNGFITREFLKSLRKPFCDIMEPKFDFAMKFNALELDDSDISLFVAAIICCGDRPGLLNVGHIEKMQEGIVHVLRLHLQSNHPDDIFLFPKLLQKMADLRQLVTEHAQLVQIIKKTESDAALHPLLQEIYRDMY
EC50 [1] [nM],Activity [2],Activity [3],Activity [4],SMILES
1.4,,,,Cc1cc(SCc2cn(-c3ccc(OC(F)(F)F)c(F)c3)nn2)ccc1OCC(=O)O
10,,,,Cc1cc(SCc2cn(-c3ccc(OC(F)(F)F)cc3)nn2)ccc1OCC(=O)O
0.07,,,,Cc1cc(SCc2sc(-c3ccc(C(F)(F)F)cc3)nc2C)ccc1OCC(=O)O [GW501516]
0.85,inactive,Active,Active,Cc1cc(SCc2cn(-c3ccc(C(F)(F)F)c(F)c3)nn2)ccc1OCC(=O)O
1.8,,,,Cc1cc(SCc2cn(-c3ccc(C(F)(F)F)cc3)nn2)ccc1OCC(=O)O
12,inactive,Active,Active,Cc1cc(SCc2cn(-c3ccc(OC(F)(F)F)c(Cl)c3)nn2)ccc1OCC(=O)O
